The subject of series [1] is HepG2 human hepatoma cells. As to the kind of experiment: Cytotoxicity, HepG2 cells, MTS cell proliferation assay. As to conditions: for EC50: read-out: HepG2 EC50; for Selectivity: SI = EC50(HepG2)/EC50(Dd2). The class given is cell-based. The method, boiled down:
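HepG2 human hepatoma cells were seeded at 2,500 cells/well and pre-incubated for 24 h. Serial dilutions of test compound (0–40 μM range) were then added, followed by a further 48 h incubation.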
In general terms: Tetrazolium dyes change colour on reduction, which living cells bring about.

Series [2] deals with chloroquine-resistant Dd2 strain. The experiment in a line: Antiplasmodial activity against chloroquine-resistant Dd2 strain. The class given is cell-based, Plasmodium falciparum. As to conditions: for antimalarial activity / potency (in words): qualitative statement.
Series [3] can be described thus: Aqueous solubility, Biomek FX with pION μSOL evolution software. Type of series: physicochemical. Particulars: for solubility: pH 6.5.
The nature of series [4]: Aqueous solubility at pH 2.0, in-house HPLC assay. Type of series: physicochemical.

Converted amounts (≈) assume the structure as drawn. “Also recorded” adds a separate entry of the source. Read-outs that look alike come from different tables or passages of the source.

This note sets out measurements from article PMC9233738 (Bioorganic & medicinal chemistry, 2022).

As usually defined, the EC50 is the midpoint of the concentration-response curve. For “1-(3,4-Difluorophenyl)-2-(1,4-dihydro-2H-spiro[phenanthrene-3,4’-piperidin]-1’-yl)ethan-1-one [Compound 5g]”, the concentration for a half-maximal effect (EC50) in series [1] (HepG2 cells, 48 h incubation, MTS, n = 3) is more than 20 µM; in series [2] (read-out: Dd2 EC50, chloroquine-resistant Dd2 strain) it was more than 2.5 µM. The “Solubility pH 6.5” value in series [3] (pH 6.5, Table 6) was “^*** (For 20 μM < solubility ≤ 40 μM)”.
As to `OC(CN1CCC2(CC1)CC(O)c1ccc3ccccc3c1O2)c1ccc(F)c(F)c1` (stereo not shown) [Compound 1], in series [1] (Homo sapiens, HepG2, 48 h), the concentration for a half-maximal effect (EC50) was more than 20 µM. For the same compound, the Selectivity in series [1] is recorded as more than 53.3.
Usually solubility stands for how much of the substance goes into solution per volume. Take `O=C1CC2(CCN(Cc3ccccc3)CC2)Oc2c1ccc1ccccc21` [Compound 2c, 1’-Benzylspiro[benzo[h]chromene-2,4’-piperidin]-4(3H)-one]: the solubility in series [4] (aqueous medium at pH 2.0, pH 2) is not below 80 µM; in series [3] (aqueous medium), 40 to 80 µM (≈ 14.3 to 28.6 µg/mL).
The matching figures for `O=C1CC2(CCN(CCc3ccccc3)CC2)Oc2c1ccc1ccccc21` [Compound 2d, 1’-Phenethylspiro[benzo[h]chromene-2,4’-piperidin]-4(3H)-one]: not below 80 µM and 40 to 80 µM (≈ 14.9 to 29.7 µg/mL).
With `O=C1CC2(CCN(CCC3CCCCC3)CC2)Oc2c1ccc1ccccc21` [Compound 2e, 1’-(2-Cyclohexylethyl)spiro[benzo[h]chromene-2,4’-piperidin]-4(3H)-one], the Selectivity in series [1] is given as more than 30. Besides, the solubility in series [4] (aqueous solution, pH 2) lay in the range of 20 to 40 µM (≈ 7.55 to 15.1 µg/mL); in series [3] (aqueous solution) it was 10 to 20 µM (≈ 3.78 to 7.55 µg/mL).
As for `O=C1CC2(CCN(CCCc3ccccc3)CC2)Oc2c1ccc1ccccc21` [Compound 2f, 1’-(3-Phenylpropyl)spiro[benzo[h]chromene-2,4’-piperidin]-4(3H)-one], the solubility lay within 40 to 80 µM (≈ 15.4 to 30.8 µg/mL) in series [4] (aqueous medium at pH 2.0, pH 2) and 20 to 40 µM (≈ 7.71 to 15.4 µg/mL) in series [3] (aqueous medium).
In the case of `O=C(CN1CCC2(CC1)CC(=O)c1ccc3ccccc3c1O2)c1ccc(F)c(F)c1` [Compound 2g, 1’-(2-(3,4-Difluorophenyl)-2-oxoethyl)spiro[benzo[h]chromene-2,4’-piperidin]-4(3H)-one], the solubility fell in the range of 40 to 80 µM (≈ 16.9 to 33.7 µg/mL) in series [4] (aqueous solution, pH 2) and 40 to 80 µM (≈ 16.9 to 33.7 µg/mL) in series [3] (aqueous solution).
Compound `O=C1CC2(CCN(CCc3ccc(F)c(F)c3)CC2)Oc2c1ccc1ccccc21` [Compound 2h, 1’-(3,4-Difluorophenethyl)spiro[benzo[h]chromene-2,4’-piperidin]-4(3H)-one] registered a solubility in series [3] (aqueous solution) of 10 to 20 µM (≈ 4.07 to 8.15 µg/mL).
`O=C1CC2(CCN(C(=O)Cc3ccc(F)c(F)c3)CC2)Oc2c1ccc1ccccc21` [Compound 2l, 1’-(2-(3,4-Difluorophenyl)acetyl)spiro[benzo[h]chromene-2,4’-piperidin]-4(3H)-one]: the “antimalarial activity / potency (in words)” value in series [2] is “completely lost”.
For the compound `OC1CC2(CCNCC2)Oc2c1ccc1ccccc21` (stereo not shown) [Compound 3a, 3,4-Dihydrospiro[benzo[h]chromene-2,4’-piperidin]-4-ol], in series [1], the Selectivity is reported as more than 54.5. In series [4] (aqueous solution, pH 2), this compound returned a solubility of 40 to 80 µM (≈ 10.8 to 21.5 µg/mL).
Regarding `CCN1CCC2(CC1)CC(O)c1ccc3ccccc3c1O2` (stereo not shown) [Compound 3b, 1’-Ethyl-3,4-dihydrospiro[benzo[h]chromene-2,4’-piperidin]-4-ol], the solubility in series [4] (aqueous solution, pH 2) is 20 to 40 µM (≈ 5.95 to 11.9 µg/mL); in series [3] (aqueous solution) it was 20 to 40 µM (≈ 5.95 to 11.9 µg/mL).
In the case of `OC1CC2(CCN(Cc3ccccc3)CC2)Oc2c1ccc1ccccc21` (stereo not shown) [Compound 3c, 1’-Benzyl-3,4-dihydrospiro[benzo[h]chromene-2,4’-piperidin]-4-ol], the solubility in series [4] (aqueous medium at pH 2.0, pH 2) was 40 to 80 µM (≈ 14.4 to 28.8 µg/mL); in series [3] (aqueous medium), 40 to 80 µM (≈ 14.4 to 28.8 µg/mL).
Turning to `OC1CC2(CCN(CCc3ccccc3)CC2)Oc2c1ccc1ccccc21` (stereo not shown) [Compound 3d, 1’-Phenethyl-3,4-dihydrospiro[benzo[h]chromene-2,4’-piperidin]-4-ol], the solubility lay within 40 to 80 µM (≈ 14.9 to 29.9 µg/mL) in series [4] (aqueous medium at pH 2.0, pH 2) and 40 to 80 µM (≈ 14.9 to 29.9 µg/mL) in series [3] (aqueous medium).
In the case of `OC1CC2(CCN(CCC3CCCCC3)CC2)Oc2c1ccc1ccccc21` (stereo not shown) [Compound 3e, 1’-(2-Cyclohexylethyl)-3,4-dihydrospiro[benzo[h]chromene-2,4’-piperidin]-4-ol], the solubility in series [4] (aqueous solution, pH 2) was in the range of 40 to 80 µM (≈ 15.2 to 30.4 µg/mL); in series [3] (aqueous solution), 20 to 40 µM (≈ 7.59 to 15.2 µg/mL). The EC50 in series [2] (Plasmodium falciparum, DD2, read-out: Dd2 EC50, chloroquine-resistant Dd2 strain) worked out at 0.32 µM.
In the case of `OC1CC2(CCN(CCCc3ccccc3)CC2)Oc2c1ccc1ccccc21` (stereo not shown) [Compound 3f, 1’-(3-Phenylpropyl)-3,4-dihydrospiro[benzo[h]chromene-2,4’-piperidin]-4-ol], the solubility was not below 80 µM in series [4] (aqueous medium at pH 2.0, pH 2) and not below 80 µM in series [3] (aqueous medium).
Take `O=C(CN1CCC2(CC1)CC(O)c1ccc3ccccc3c1O2)c1ccc(F)c(F)c1` (stereo not shown) [Compound 3g, 1-(3,4-Difluorophenyl)-2-(4-hydroxy-3,4-dihydrospiro[benzo[h]chromene-2,4’-piperidin]-1’yl)ethanone]: the solubility in series [4] (aqueous solution, pH 2) fell in the range of 20 to 40 µM (≈ 8.47 to 16.9 µg/mL); in series [3] (aqueous solution) it was 20 to 40 µM (≈ 8.47 to 16.9 µg/mL).
`O=C(Cc1ccc(F)c(F)c1)N1CCC2(CC1)CC(O)c1ccc3ccccc3c1O2` (stereo not shown) [Compound 3l, 2-(3,4-Difluorophenyl)-1-(4-hydroxy-3,4-dihydrospiro[benzo[h]chromene-2,4’-piperidin]-1’yl)ethanone]: in series [2], the “antimalarial activity / potency (in words)” value is recorded as “lacked antimalarial activity; also recorded: completely lost”.
In the case of `O[C@H](CN1CCC2(CC1)C[C@@H](O)c1ccc3ccccc3c1O2)c1ccc(F)c(F)c1` [Compound 3mb], the Selectivity in series [1] is on record as less than 7.
Take `O[C@@H](CN1CCC2(CC1)C[C@H](O)c1ccc3ccccc3c1O2)c1ccc(F)c(F)c1` [Compound 3mc, (S)-1’-((R)-2-(3,4-Difluorophenyl)-2-hydroxyethyl)-3,4-dihydrospiro[benzo[h]chromene-2,4’-piperidin]-4-ol]: in series [1] (Homo sapiens, HepG2, 48 h), the EC50 is more than 20 µM. This compound yielded a Selectivity in series [1] of more than 15.
The matching figures for `O[C@H](CN1CCC2(CC1)C[C@H](O)c1ccc3ccccc3c1O2)c1ccc(F)c(F)c1` [Compound 3md, (S)-1’-((S)-2-(3,4-Difluorophenyl)-2-hydroxyethyl)-3,4-dihydrospiro[benzo[h]chromene-2,4’-piperidin]-4-ol]: more than 20 µM and more than 11.
As for `c1ccc2c3c(ccc2c1)CCC1(CCNCC1)O3` [Compound 5a, 3,4-Dihydrospiro[benzo[h]chromene-2,4’-piperidine]], the solubility in series [4] (aqueous solution, pH 2) lay within 40 to 80 µM (≈ 10.1 to 20.3 µg/mL); in series [3] (aqueous solution), 20 to 40 µM (≈ 5.07 to 10.1 µg/mL).
As for `c1ccc(CN2CCC3(CCc4ccc5ccccc5c4O3)CC2)cc1` [Compound 5c, 1’-Benzyl-3,4-dihydrospiro[benzo[h]chromene-2,4’-piperidine]], the solubility in series [4] (aqueous medium at pH 2.0, pH 2) lay within 20 to 40 µM (≈ 6.87 to 13.7 µg/mL).
On to `c1ccc2c3c(ccc2c1)CCC1(CCN(CCC2CCCCC2)CC1)O3` [Compound 5e, 1’-(2-Cyclohexylethyl)-3,4-dihydrospiro[benzo[h]chromene-2,4’-piperidine]], for which, in series [4] (aqueous solution, pH 2), the solubility lay within 40 to 80 µM (≈ 14.5 to 29.1 µg/mL).
On the same count and under the same terms, the same measure for `Fc1ccc(CCN2CCC3(CCc4ccc5ccccc5c4O3)CC2)cc1F` [Compound 5h, 1’-(3,4-Difluorophenethyl)-3,4-dihydrospiro[benzo[h]chromene-2,4’-piperidine]]: 20 to 40 µM (≈ 7.87 to 15.7 µg/mL).
The same measure, in the same setting: the same measure for `OC(CN1CCC2(CCc3ccc4ccccc4c3O2)CC1)c1ccc(F)c(F)c1` (stereo not shown) [Compound 5i, 1-(3,4-Difluorophenyl)-2-(3,4-dihydrospiro[benzo[h]chromene-2,4’-piperidin]-1’-yl)ethanol]: 40 to 80 µM (≈ 16.4 to 32.8 µg/mL).
Consider `O=C(Cc1ccc(F)c(F)c1)N1CCC2(CCc3ccc4ccccc4c3O2)CC1` [Compound 5j, 2-(3,4-Difluorophenyl)-1-(3,4-dihydrospiro[benzo[h]chromene-2,4’-piperidin]-1’ yl)ethanone], for which, in series [2], the “antimalarial activity / potency (in words)” value is recorded as “completely lost”.
`O=C1C[C@@]2(CCCN(CCc3ccc(F)c(F)c3)C2)Oc2c1ccc1ccccc21` [Compound 10c, (R)-1’-(3,4-Difluorophenethyl)spiro[benzo[h]chromene-2,3’-piperidin]-4(3H)-one]: the Selectivity in series [1] is recorded as more than 30.
On to `CCN1CCC[C@@]2(CC(O)c3ccc4ccccc4c3O2)C1` (stereo partly drawn) [Compound 11a, (2R)-1’-Ethyl-3,4-dihydrospiro[benzo[h]chromene-2,3’-piperidin]-4-ol], for which, in series [1] (Homo sapiens, HepG2, 48 h), the EC50 is more than 20 µM. The compound also returned a Selectivity in series [1] of more than 28.8.
